Test results from the array DNA melting data of Ke et al. (doi:10.1101/2024.01.08.574731).

Key:
[1] = melting temperature; fluorescence melt of hairpins on a sequencing array, two-state fit, raised by 9.35 °C to match UV melts; conditions: sodium 0.088 M
Summary of the method: (§1)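 Folding enthalpy and melting temperature come from bootstrapped two-state fits to Cy3 fluorescence of library hairpins carrying annealed Cy3 and quencher oligos on a sequenced MiSeq flow cell. Imaging was done in 50 mM Na-HEPES pH 8.0, 25 mM NaCl, stepping by 2.5 °C up to 60 °C, and signals were normalised to pre-quench Cy3 and to control constructs. Results of four replicates were combined by inverse variance, and fitted temperatures were raised by 9.35 °C to match UV melts.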

[2] = folding enthalpy; higher = less favourable; fluorescence melt of hairpins on a sequencing array, two-state fit; conditions: sodium 0.088 M
Summary of the method: as §1

Row | Sequence | Tm [1] [°C] | folding enthalpy [2] [kcal/mol]
1 | GTAGGCGAAAGCCTTTAC ((((((....)))..))) | 24.7 | -8.65
2 | GTAGGCGGAAACGCCCAC ((.((((....)))).)) | 41.1 | -10.2
3 | GTAGGGACGAAAGTCTAC (((..(((....)))))) | 30 | -12
4 | GTAGGGCCGAAAGGCTAC (((..(((....)))))) | 35 | -9.3
5 | GTAGGGGGAAACCCCCAC ((.((((....)))).)) | 43.5 | -12.6
6 | GTAGGGGGAAACCCCTGC (.(((((....))))).) | 53.2 | -21.9
7 | GTAGGGGGAAACTCCTGC (.(((.(....).))).) | 35.5 | -20
8 | GTAGTAACGAAAGTTTAC (((..(((....)))))) | 27.1 | -9.07
9 | GTAGTACGAAAGTAATAC (((.(((....))).))) | 43.2 | -28.9
10 | GTAGTCGAAAGACAATAC ((((((....)))..))) | 28.3 | -15.2
11 | GTAGTCGAAAGACCTTAC ((((((....)))..))) | 29.4 | -14.1
12 | GTAGTCGAAAGACGCTAC ((((((....)))..))) | 36.1 | -14.2
13 | GTAGTCGAAAGACGTTAC ((((((....)))..))) | 35 | -12.2
14 | GTAGTCGCGAAAGCGTAC (((..(((....)))))) | 32.9 | -8.28
15 | GTAGTCGGAAACGATTAC (((.(((....))).))) | 44.1 | -30.4
16 | GTAGTCGGAAACGATTGC (.(.(((....))).).) | 31.2 | -17.2
17 | GTAGTCGGAAACGGCTAC ((((.((....)).)))) | 54.6 | -43.1
18 | GTAGTGCGAAAGCAGTAC (((.(((....))).))) | 58.2 | -31.2
19 | GTAGTGTCGAAAGACTAC (((..(((....)))))) | 33.3 | -15.1
20 | GTAGTTGCGAAAGCATAC (((..(((....)))))) | 31.1 | -10.9
21 | GTAGTTGGAAACAGTTAC (((..((....))..))) | 28.7 | -9.43
22 | GTAGTTGGAAACGACTAC (((((.(....).))))) | 45.8 | -26.4
23 | GTATAACGAAAGTTTTAC (((.(((....))).))) | 34.7 | -20.8

Row | Sequence | Tm [1] [°C] | folding enthalpy [2] [kcal/mol]
24 | GTATAATCGAAAGATTAC (((..(((....)))))) | 30 | -10.9
25 | GTATACCGAAAGGTTAC (((.(((....)))))) | 40.1 | -17.4
26 | GTATACGAAAGTAACTAC ((((((....)))..))) | 26.4 | -19.9
27 | GTATACGAAAGTAATAC ((((((....))).))) | 35.5 | -19.2
28 | GTATACGAAAGTATATAC ((((((....)))..))) | 34.7 | -14.4
29 | GTATACGAAAGTATTAC ((((((....))).))) | 32.8 | -13.9
30 | GTATACGGAAACGCATAC ((((.((....)).)))) | 37.3 | -28.2
31 | GTATACGGAAACGTACAC ((.((((....)))).)) | 32.4 | -18.6
32 | GTATACGGAAACGTGTAC (((.(((....))).))) | 46.3 | -35.3
33 | GTATAGGGAAACCCATAC ((((.((....)).)))) | 31.8 | -16.1
34 | GTATAGGGAAACCTATGC (.(((((....))))).) | 38 | -22.2
35 | GTATATGGAAACATATAC (((((((....))))))) | 47.9 | -42
36 | GTATCCGAAAGGACTTAC ((((((....)))..))) | 28.6 | -11.4
37 | GTATCCGAAAGGAGTAC ((((((....))).))) | 35.5 | -19.1
38 | GTATCCGAAAGGATGTAC ((((((....)))..))) | 36.7 | -11.5
39 | GTATCCGAAAGGATTAC ((((((....))).))) | 41 | -13.7
40 | GTATCCGGAAACGGATGC (.(((((....))))).) | 53 | -28.3
41 | GTATCGGGAAACCAATAC ((((.((....)).)))) | 30.3 | -24.6
42 | GTATGACGAAAGTCCTAC (((.(((....))).))) | 38.9 | -24.3
43 | GTATGACGAAAGTCTAC (((.(((....)))))) | 39 | -16.9
44 | GTATGACGAAAGTCTTAC (((.(((....))).))) | 47.2 | -24.7
45 | GTATGAGCGAAAGCTTAC (((..(((....)))))) | 30.1 | -9.43
46 | GTATGAGGAAACTCATAC (((((((....))))))) | 54.6 | -36.9

Row | Sequence | Tm [1] [°C] | folding enthalpy [2] [kcal/mol]
47 | GTATGCCCGAAAGGGTAC (((..(((....)))))) | 31.2 | -8.06
48 | GTATGCCGAAAGGCCTAC (((.(((....))).))) | 45.5 | -12.1
49 | GTATGCGAAAGCAAATAC ((((((....)))..))) | 37.7 | -16.7
50 | GTATGCGAAAGCAACTAC ((((((....)))..))) | 36.2 | -11.6
51 | GTATGCGAAAGCAGTAC ((((((....))).))) | 39.5 | -17.7
52 | GTATGCGAAAGCATGTAC ((((((....)))..))) | 38 | -10.6
53 | GTATGGCCGAAAGGCTAC (((..(((....)))))) | 30 | -7.75
54 | GTATGGCGAAAGCCCTAC (((.(((....))).))) | 37.8 | -18.4
55 | GTATGGCGAAAGCCTAC (((.(((....)))))) | 46.6 | -13.2
56 | GTATGGCGAAAGCCTTAC (((.(((....))).))) | 48.2 | -22.8
57 | GTATGGGGAAACCCGTAC (((.(((....))).))) | 49.1 | -34.5
58 | GTATGGTCGAAAGACTAC (((..(((....)))))) | 27.9 | -15.5
59 | GTATGTCCGAAAGGATAC (((..(((....)))))) | 26.8 | -16.3
60 | GTATGTCGAAAGACCTAC (((.(((....))).))) | 39.6 | -19.2
61 | GTATGTGAAAACATAC ((((((....)))))) | 50.4 | -36.2
62 | GTATGTGGAAACACATAC (((((((....))))))) | 56 | -42.4
63 | GTATTAGGAAACTAGTAC (((.(((....))).))) | 29 | -16.2
64 | GTATTCGAAAGAACTAC ((((((....))).))) | 22.4 | -9.16
65 | GTATTCGAAAGAATCTAC ((((((....)))..))) | 33.3 | -10.7
66 | GTATTCGGAAACGAATAC (((((((....))))))) | 56.8 | -48.2
67 | GTATTCTCGAAAGAGTAC (((..(((....)))))) | 22.9 | -7.69
68 | GTATTGCCGAAAGGCTAC (((..(((....)))))) | 50 | -3.24
